Compound activity as filed in PubChem BioAssay.
FXN GAA850 act: activators of GAA850 frataxin (FXN) promoter; HEK293 lucGAA850 FXN promoter luciferase reporter, 24 h; percent of 10 µM SAHA response; activation, % at 6 µM; 360,000 compounds, 0.56% hits;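 active = activation above the average of all compounds screened plus 3 SD, cutoff fixed separately per campaign, cut at about 7.5% in these data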;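 note: 0% = DMSO wells and 100% = 10 µM SAHA wells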
SR-BI DiI-HDL act: SR-BI HDL lipid transfer activation. CHO ldlA[mSR-BI] cells, DiI-HDL uptake fluorescence, 3 h; 100 = double the neutral-control signal. activation, % at 12.5 µM. 320,000 compounds, 0.096% hits;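 active = mean replicate activation of at least 60% and every replicate at or above 60%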;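 note: 0% = median plate neutral-control signal and 100% = twice that signal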
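Material – SR-BI-overexpressing, LDLR-lacking CHO cells · Medium – BSA-supplemented, HEPES-buffered Ham's F12, pH 7.4 · Doses – single concentration · Times – compound with DiI-HDL co-incubation, 3 h at 37 °C · Measured by – bottom-read fluorescence, 550/595 nm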
GASC-1 inh: inhibitors of human GASC-1 (JMJD2C) demethylase | GST-JMJD2C(1-420) H3K9me3 demethylation, DELFIA europium | Q9H3R0 | AID 2099 | 330,000 compounds, 0.069% hits | inhibition, % at 2.35 µM;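 active = more than half of a compound's replicate wells show inhibition beyond 50%, single wells judged on their own value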;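 note: signal counts dimethyl H3K9 product captured on neutravidin plate; 0% = median of DMSO wells and 100% = 0.3 times that DMSO median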
SR-BI HDL uptake: inhibitors of mouse SR-BI mediated HDL lipid uptake; ldlA[mSR-BI] CHO cells, DiI-HDL uptake fluorescence, 3 h; inhibition, % at 12.5 µM; 320,000 compounds, 0.96% hits;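 active = mean replicate inhibition of at least 70% and a set share of replicates each scoring 70 or more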;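 note: 0% = median of neutral control wells and 100% = median of positive control wells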
AHR activator: activators of human aryl hydrocarbon receptor; 320,000 compounds, 2.5% hits; AID 2796; activation, % at 5 µM; AHR-responsive luciferase reporter cells, luminescence; P35869; in the data active = activation above about 47%;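 note: 0% = vehicle wells and 100% = reference agonist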
Target sequence (P35869 whole entry, looked up): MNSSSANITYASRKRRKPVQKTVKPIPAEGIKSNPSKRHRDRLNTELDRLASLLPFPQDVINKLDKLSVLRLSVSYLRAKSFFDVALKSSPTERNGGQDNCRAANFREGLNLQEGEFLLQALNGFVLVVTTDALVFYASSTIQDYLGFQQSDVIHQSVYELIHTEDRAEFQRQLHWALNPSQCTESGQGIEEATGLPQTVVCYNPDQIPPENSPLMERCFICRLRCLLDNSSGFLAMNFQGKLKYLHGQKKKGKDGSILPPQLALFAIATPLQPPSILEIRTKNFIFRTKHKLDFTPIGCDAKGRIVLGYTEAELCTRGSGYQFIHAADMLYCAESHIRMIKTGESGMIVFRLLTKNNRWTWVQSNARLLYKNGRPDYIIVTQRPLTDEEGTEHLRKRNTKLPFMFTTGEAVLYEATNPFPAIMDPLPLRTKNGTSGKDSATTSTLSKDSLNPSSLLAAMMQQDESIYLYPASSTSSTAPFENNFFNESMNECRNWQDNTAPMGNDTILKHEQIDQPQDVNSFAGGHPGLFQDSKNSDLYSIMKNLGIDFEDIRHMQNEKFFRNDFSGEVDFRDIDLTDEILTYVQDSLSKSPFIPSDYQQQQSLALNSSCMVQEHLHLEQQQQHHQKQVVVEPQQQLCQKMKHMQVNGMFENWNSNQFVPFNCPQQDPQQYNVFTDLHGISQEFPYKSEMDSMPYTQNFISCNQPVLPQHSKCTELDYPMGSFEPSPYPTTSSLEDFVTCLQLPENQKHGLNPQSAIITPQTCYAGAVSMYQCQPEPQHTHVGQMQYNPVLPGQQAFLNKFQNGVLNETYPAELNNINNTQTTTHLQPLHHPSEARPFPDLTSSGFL
AHR act cf: confirmation of human aryl hydrocarbon receptor activators; shares compounds with AHR activator; human cells, AHR-responsive luciferase reporter, luminescence; activation, % at 9 µM; 2,300 compounds, 87% hits; AID 2845; in the data active = activation above about 49%;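 note: HepG2 hepatoma cells carrying a DRE-driven firefly luciferase reporter; 0% = vehicle wells and 100% = reference agonist wells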
PXR act counter: counter-screen for AHR activators: human PXR activators; activation, % at 11.6 µM; AID 434939; shares compounds with AHR activator; cell-based PXR reporter, luciferase luminescence; 2,300 compounds, 88% hits; in the data active = activation above about 11%;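 note: human hepatoma DPX-2 cells expressing full-length human PXR; 0% = DMSO and 100% = reference agonist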
An asterisk follows results filed as active; / = no result given. This is a sample that favours compounds with a hit; in the whole collection about 3.7% have one here.

SMILES	FXN GAA850 act	SR-BI DiI-HDL act	GASC-1 inh	SR-BI HDL uptake	AHR activator	AHR act cf	PXR act counter
COCc1nnc(NC(=O)COc2ccc3c(c2)OCO3)s1	-0.7	/	-4.3	/	10.0	/	/
O=C(Nc1nc2ccc(Cl)cc2s1)C1CCCO1 (stereo not given)	2.1	-12.3	-5.3	12.3	-2.8	/	/
O=C(CCn1c(=O)sc2ccccc21)Nc1nc2ccccc2s1	2.1	8.3	1.0	-9.0	106.2*	44.2	97.8*
O=C(c1ccccn1)N1N=C2/C(=C/c3ccccc3)CCCC2C1c1ccccc1 (stereo not given)	2.1	-4.3	-11.1	4.3	111.7*	108.4*	65.5*
O=C(Nc1ccc(F)cc1)c1cnc(-c2ccccc2)nc1-c1ccccc1	-1.1	-38.9	-9.7	38.9	123.8*	53.4*	80.7*
COc1ccc(C(C)=O)cc1Cn1c(C)c(C(=O)NCc2cccc(C(F)(F)F)c2)sc1=O	0.6	/	/	/	/	/	/
CC1CCCC/C1=N\NC(=S)Nc1cccnc1 (stereo not given)	0.1	-12.7	15.2	12.7	113.3*	73.5*	12.0*
Cc1ccc(/C=N/n2cc(-c3ccccc3)[nH]c2=S)s1	1.8	-9.0	-1.4	9.0	96.0*	84.5*	/
Cc1cc2occ(CC(=O)NC3(C)CCS(=O)(=O)C3)c2cc1C (stereo not given)	3.5	-4.6	-2.4	4.6	0.2	/	/
Cc1cc(C)c2[nH]c(=O)c(CN(CC3CCCO3)C(=S)Nc3ccccc3)cc2c1 (stereo not given)	0.3	-19.7	10.2	19.7	9.5	/	/
CCOc1ccc2[nH]c3c(NCC(C)C)ncnc3c2c1	1.0	-11.0	-33.1	11.0	100.2*	100.9*	49.3*
COc1cccc(-c2c(NC(=O)c3ccco3)oc3ccc(Cl)cc3c2=O)c1	-0.1	13.1	-16.4	-13.1	103.6*	84.4*	56.7*
CN(C(=O)CSc1nnc(C2CC2)n1C1CC1)C1(C#N)CCCCC1	2.1	-10.3	-0.7	10.3	0.0	/	/
COc1ccc(C)cc1NC(=O)c1ccc(CN2CCN(c3ccccc3)CC2)cc1	-2.7	-22.2	-2.7	22.2	10.7	/	/
COC(=O)c1c(C)[nH]c(C)c1C(=O)c1ccccc1Cc1ccccc1	2.2	-9.5	3.7	9.5	25.3	/	/
CCOc1ccc2[nH]c3c(NCCOC)ncnc3c2c1	2.1	-9.2	-0.5	9.2	84.8*	116.3*	39.1*
CCC(C)Sc1ccc(-c2nc3cnccn3c2NC2CCCCC2)cc1 (stereo not given)	3.6	-63.3	-3.2	63.3	12.0	/	/
O=C(N/N=C/c1cc2c(cc1Cl)OCO2)c1ccncc1	0.3	-29.0	16.2	29.0	86.8*	63.0*	8.7
Brc1c(-c2ccc3c(c2)OCO3)nc2ncccn12	3.8	/	-1.0	/	101.2*	115.8*	22.2*
CCOc1ccccc1N1CC(C(=O)NCCC2=CCCCC2)CC1=O (stereo not given)	0.0	-62.8	/	62.8	/	/	/
CCC(C)C(=O)Nc1nc(C)c(-c2csc(Nc3cc(OC)ccc3OC)n2)s1 (stereo not given)	-0.7	-80.1	4.4	80.1*	82.7*	61.1*	52.5*
CCOc1ccc(/C=C/C(=O)c2c(O)cc(C)oc2=O)cc1	2.9	7.0	-28.7	-7.0	83.0*	9.8	15.5*
CCC(C)C(=O)Nc1nc(C)c(-c2csc(Nc3cc(Cl)ccc3OC)n2)s1 (stereo not given)	0.7	-71.7	2.2	71.7*	84.5*	56.4*	30.2*
CCCCCCC(=O)Nc1nc(C)c(-c2csc(Nc3cc(Cl)ccc3C)n2)s1	0.9	-63.5	18.3	63.5	79.3*	80.9*	16.5*
COc1c2occc2c(OC)c2c(=O)cc(C(F)(F)F)oc12	-0.6	2.5	-17.6	-2.5	83.6*	86.4*	21.7*
SMILES	FXN GAA850 act	SR-BI DiI-HDL act	GASC-1 inh	SR-BI HDL uptake	AHR activator	AHR act cf	PXR act counter
Cn1c(CNC(=O)c2ccccc2F)nnc1SCC(=O)c1ccccc1	2.2	18.9	-6.4	-18.9	-6.8	/	/
O=C(NCc1ccccc1)C1CCCN(c2cnccn2)C1 (stereo not given)	0.2	/	-19.2	0.9	32.7	/	/
O=C(CNc1ccc2ccccc2c1)N/N=C/c1ccc([N+](=O)[O-])o1	2.0	-4.8	3.5	4.8	126.5*	63.0*	11.4*
CN(C)CCNC(=O)c1sc2nc(-c3ccccc3)cc(C(F)(F)F)c2c1N	-1.1	/	-2.4	/	90.9*	100.2*	10.8*
COc1ccc([C@@H]2C=C(C(=O)O)O[C@H](OCCCCO)C2)cc1	-0.6	8.5	6.1	-8.5	2.0	/	/
Cc1ccc(-c2nc3ccccc3[nH]2)cc1NC(=O)c1ccc2c(c1)OCO2	0.8	-58.8	8.1	58.8	15.7	/	/
C=CCN1CCc2c(cc(O)c(O)c2Br)[C@@H](c2ccccc2)C1	3.6	-5.1	4.5	5.1	-0.6	/	/
C=C(CN(C)C)C(=O)c1cc(OC)c(OC)cc1OC	-2.2	-15.6	/	15.6	/	/	/
CCn1cc(Br)c(C(=O)Nc2ccc(F)cc2F)n1	0.6	9.4	4.1	-9.4	99.3*	130.2*	13.2*
O=C(CN1CCN(C(=O)C2CCCO2)CC1)Nc1cc(Cl)ccc1Cl (stereo not given)	-1.3	13.6	18.0	-13.6	-1.1	/	/
CCOC(=O)N/N=C/c1c(C)c(C(=O)c2ccc(F)cc2)n2ccccc12	0.1	22.2	0.8	-22.2	83.7*	104.4*	74.5*
CC1=C(C(=O)Nc2ccc(C(=O)NCCCN3CCCCC3)cc2)SCCO1	2.0	-6.9	0.0	6.9	-0.3	/	/
CCOc1ccc2nc(/N=C/c3c(C)[nH]n(-c4ccc(C)cc4)c3=O)sc2c1	4.0	17.2	5.8	-17.2	88.8*	66.9*	21.9*
CC(=O)Nc1cccc(NC(=O)c2cc(-c3cccnc3)nc3ccc(Br)cc23)c1	-10.0	-32.5	14.0	32.5	2.6	/	/
Cc1nc2c(OCc3ccc(C(F)(F)F)cc3)cccn2c1N(C)CC1CC1	-1.0	/	/	/	/	/	/
COC(=O)N/N=C/c1c(C)c(C(=O)c2ccc(F)cc2)n2ccccc12	-5.1	-56.4	21.0	56.4	85.8*	74.5*	93.9*
CCn1ncc(C(=O)Nc2ccc([N+](=O)[O-])cc2OC)c1C	-0.1	-11.9	-0.3	11.9	40.2	/	/
COc1ccc(O)c(-c2cc(-c3ccccc3Cl)[nH]n2)c1	4.1	-9.6	9.2	9.6	124.0*	272.6*	21.9*
Cc1cc(C)nc(NC(=O)c2cc(-c3ccc4c(c3)OCO4)nc3ccccc23)c1	0.8	-57.9	1.2	57.9	89.5*	77.6*	44.2*
COC(=O)c1cc(C(=O)OCC(=O)NC(=O)NCc2ccccc2)cc([N+](=O)[O-])c1	1.2	-2.9	7.9	2.9	-1.5	/	/
O=c1nc2c(-c3ccccc3F)n[nH]n2c2ccccc12	6.0	-1.8	-19.7	1.8	111.3*	181.6*	25.8*
Cc1cccc(Nc2nc3ccccc3s2)c1C	4.9	-5.4	3.9	5.5	100.7*	50.0*	72.5*
N/C(=N\OC(=O)c1ccc(Cl)c(Cl)c1)c1cccnc1	4.2	11.4	1.0	-11.4	79.8*	79.6*	13.8*
CCN(CC)C(=O)c1cccc(-c2csc(C(O)(c3ccccc3)C(F)(F)F)n2)c1 (stereo not given)	-1.6	/	/	/	/	/	/
Nc1c(C(=O)c2ccccc2)oc2ccccc12	4.9	18.0	-11.7	3.5	112.4*	140.0*	24.4*
